Peptide text beside a SMILES is read from it. * marks the point of attachment. Cbz = O=C(OCc1ccccc1)*

The target of one test is Proteasome. The test is described as follows: Inhibitory constant for the inactivation of the chymotrypsin like activity of proteasome from human red blood corpuscles was determined. The class given is subcellular. The essentials:
(§1)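 Proteasome isolated from human erythrocytes by a previously described procedure. Its chymotrypsin-like activity was followed by hydrolysis of the fluorogenic substrate Suc-Leu-Leu-Val-Tyr-NHMec. Inhibition was treated as slow-binding, with a fast EI complex forming first and then isomerising to a tight EI*. Ki* was obtained from the final steady-state rates using a rearranged competitive-inhibition equation.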
In turn, `CC(C)C[C@H](NC(=O)[C@H](C)NC(=O)OCc1ccccc1)C(=O)C=O` gave a Ki of 3860 nM.
Molecule `CC(C)[C@H](NC(=O)OCc1ccccc1)C(=O)N[C@@H](Cc1ccccc1)C(=O)C=O` gave a Ki of 2050 nM.
Still for that read-out and setting: under `CC(C)C[C@H](NC(=O)[C@H](CC(C)C)NC(=O)[C@@H](CC(C)C)NC(=O)c1ccccc1)C(=O)C=O` stands 3.7 nM; under `CC(C)C[C@H](NC(=O)[C@@H](CC(C)C)NC(=O)OCc1ccccc1)C(=O)N[C@@H](Cc1ccc(O)cc1)C(=O)C=O`, 3.1 nM.
Turning to `CC(C)C[C@H](NC(=O)OCc1ccccc1)C(=O)N[C@@H](Cc1ccccc1)C(=O)C=O`, the Ki stood at 1400 nM.
The same measure, in the same setting: under `C[C@H](NC(=O)OCc1ccccc1)C(=O)N[C@@H](Cc1ccccc1)C(=O)C=O` stands 9200 nM.
The same measure, in the same setting: under `CC(C)C[C@@H](C=O)NC(=O)[C@H](CC(C)C)NC(=O)[C@H](CC(C)C)NC(=O)OCc1ccccc1` [MG-132] (Cbz-Leu-Leu-Leu-aldehyde) stands 4 nM.

The test system of another test is Proteasome. Put plainly: Inhibitory constant for the inactivation of the chymotrypsin like activity of proteasome from human red blood corpuscles was determined; NI means no inhibition. The class given is subcellular. Put shortly: as §1
Take `CC(=O)N[C@@H](C(=O)N[C@@H](CC(C)C)C(=O)N[C@@H](CCCCN)C(=O)C=O)C(C)C`: the Ki result is listed as “Not Active”.
`O=CC(=O)[C@H](Cc1ccccc1)NC(=O)[C@@H]1CCCN1C(=O)OCc1ccccc1`: the Ki entry was “Not Active”.
In the case of `CC(=O)N[C@@H](CCCN=C(N)N)C(=O)N[C@@H](CCCN=C(N)N)C(=O)C=O`, the Ki result is on record as “Not Active”.

The values above are taken from ChEMBL document CHEMBL1130749, “Inhibitors of the chymotrypsin-like activity of proteasome based on di- and tri-peptidyl alpha-keto aldehydes (glyoxals)” (Bioorg Med Chem Lett, 1998).
